According to paper PMC3788622 (Journal of Medicinal Chemistry, 2013):
“Also recorded” adds a separate entry of the source. Blank lines part the entries; values can stand above or below the compound they belong to.

Tests used:
male C57BL/6J mice [1] = test: Histopathology after single subcutaneous injection; assay type: in vivo, mouse
Summary of the method: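 After the single sc dose (1, 3 or 10 mg/kg, 25% DMSO/saline, 9-day observation), two representative mice per group were fixed in 10% formalin. A veterinary pathologist examined cecum, duodenum, heart, ileum, kidney, liver, lung, pancreas, spleen and stomach, blinded to animal identity.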

RPB1 = RPB1 protein ELISA; assay type: cell-based; details: LNCaP cells, 10 μM, 72 h
Summary of the method: (§1)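 LNCaP cells were treated with 10 μM test compound for 72 h. Controls were DMSO vehicle and 1 μM doxorubicin for 24 h. RPB1 was measured with an RPB1-specific ELISA kit and total p53 with a pan-p53 ELISA kit, each following the kit instructions, in biological triplicates.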

LNCaP cells = test: Alkaline comet assay; assay type: cell-based; details: 10 μM, 48 h
Summary of the method: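 LNCaP cells were seeded at 100 000 per well and left to adhere 36–48 h. They were then exposed to 10 μM test compound for 48 h, with 5 μM doxorubicin for 4 h as the comparator. DNA damage was assessed with a commercial comet kit after gentle harvest in PBS. Slides were imaged by confocal microscopy at 10×, and more than 100 comets were scored per condition as percentage of DNA in the tail.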

male C57BL/6J mice [2] = test: Hematological analysis of wild-type mice after six injections; assay type: in vivo, mouse; details: six injections sc 1 mg/kg, before treatment vs at sacrifice
Summary of the method: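 Five healthy male C57BL/6J mice were bled retro-orbitally into K2EDTA tubes for baseline haematology and allowed 1 week to recover. They then received test compound 1 mg/kg sc in 20% DMSO/normal saline every 3 days for six injections. They were bled again 2 days after the final injection and euthanised. Serum and haematology samples were prepared separately; serum ALT, AST, total bilirubin, BUN and creatinine were measured. Data are the mean of five animals ± std.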

male C57BL/6J mice [3] = test: Serum markers of liver and kidney damage after single subcutaneous injection; assay type: in vivo, mouse; details: single sc dose 1, 3, 10 mg/kg; dose stated in the value
Summary of the method: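 All mice from the single sc dose groups (1, 3, 10 mg/kg in 25% DMSO/saline, n = 4, 9-day observation) were bled retro-orbitally. Serum was obtained by centrifugation at 6000 rpm for 5 min. ALT, AST, total bilirubin, BUN and creatinine were measured externally, blinded to animal identity.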

male C57BL/6J mice [4] = test: Serum markers of liver and kidney damage after multiple subcutaneous injections; assay type: in vivo, mouse; details: 1 mg/kg sc every 3 days, three injections
Summary of the method: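 Male C57BL/6J mice, 8 weeks old, were dosed in groups of three with 1 mg/kg sc every 3 days for three injections and sacrificed 2 days after the last. Weight was recorded on injection days and at the end point. Retro-orbital blood was spun at 6000 rpm for 5 min. Serum ALT, AST, total bilirubin, BUN and creatinine were assayed blinded.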

p53 [5] = test: p53 protein ELISA; assay type: cell-based; details: LNCaP cells, 10 μM, 72 h
Summary of the method: as §1

p21, IGFBP3, and GADD45A = test: Quantitative RT-PCR of p53 responsive genes; assay type: cell-based; details: LNCaP cells, 1, 3, 10 μM, 72 h
Summary of the method: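 LNCaP cells were seeded at 50 000 per well, left to adhere 36–48 h, and treated with 1, 3 or 10 μM test compound for 72 h. Total RNA was extracted on columns and reverse transcribed. p21, IGFBP3 and GADD45A were quantified by SYBR Green real-time PCR relative to β-glucuronidase, in biological replicates.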

male C57BL/6J mice [6] = test: Histopathology after multiple subcutaneous injections; assay type: in vivo, mouse
male C57BL/6J mice [7] = test: Escalating single dose subcutaneous injections: animal weight and behavior; assay type: in vivo, mouse
Summary of the method: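 Male C57BL/6J mice, 8 weeks old, were acclimatised 3 days after arrival. Groups of four received one sc dose of 1, 3 or 10 mg/kg in up to 200 μL 25% DMSO/saline. Doses were set by UV/vis using ε 69 500 M–1·cm–1 near 315 nm. Mice were weighed daily for 9 days, then sacrificed. Humane end point was visible duress or weight loss over 15% of starting weight.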

[8] = Liver microsomal stability; assay type: in vitro ADME; details: 1 mg/mL mouse liver microsomes, 37 °C, 60 min, with and without NADPH
Summary of the method: (§2)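 Test compound was incubated with 1 mg/mL human or mouse liver microsomes at 37 °C in 100 mM KH2PO4, 3 mM MgCl2, pH 7.4, with or without 2 mM NADPH. After 60 min, ice-cold methanol was added, samples sat on ice for 10 min or more, then were diluted with water and centrifuged. Analysis was by LC/MS/MS as percent remaining versus time zero, in duplicate.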

[9] = Liver microsomal stability; assay type: in vitro ADME; details: 1 mg/mL human liver microsomes, 37 °C, 60 min, with and without NADPH
Summary of the method: as §2

p53 [10] = details: cited from earlier work
LNCaP xenografts = details: immunocompromised mice, three sc injections at 1 mg/kg; cited from earlier work
[11] = 1 mg/kg sc every 3 days, three injections
[12] = single sc dose 3 mg/kg, 3 mg/kg

Structure (SMILES): CC(=O)N[C@H](CCNC(=O)c1cc(NC(=O)c2cc(NC(=O)c3cc(NC(=O)c4nccn4C)cn3C)cn2C)cn1C)C(=O)Nc1cn(C)c(C(=O)Nc2cc(C(=O)Nc3cc(C(=O)Nc4cc(C(=O)NCCCN(C)CCCNC(=O)c5cccc(C(=O)O)c5)n(C)c4)n(C)c3)n(C)c2)n1 [Polyamide 3, ImPyPyPy-2-(R)^AcHNγ-ImPyPyPy∼NHMe∼IPA]
Organ toxicity by histopathology, overall (male C57BL/6J mice [1]; single sc dose, any dose level tested (1, 3, 10 mg/kg)): no detectable toxicity | RPB1 protein level (RPB1): reduced RPB1 levels | DNA damage (genomic fragmentation) by comet assay (LNCaP cells): no increase in genomic fragmentation; also recorded: did not result in increased DNA damage | Hematologic changes (in words) (male C57BL/6J mice [2]): No significant hematologic changes | Elevation of serum markers of liver and kidney damage (in words) (male C57BL/6J mice [3]): no elevation of these markers at the dose levels tested | Alteration of liver and kidney serum markers (in words) (male C57BL/6J mice [4]): no histopathologic lesions consistent with toxicity or alterations in liver and kidney serum markers | Cellular level of p53 protein (p53 [5]): increased | Transcripts of p53 responsive genes p21, IGFBP3, and GADD45A (p21, IGFBP3, and GADD45A): induced by 3 in a dose-dependent fashion; also recorded: increased | Histopathologic lesions, overall (male C57BL/6J mice [6]; [11]): no histopathologic lesions consistent with toxicity

Structure (SMILES): CC(=O)N[C@@H](CNC(=O)c1cc(NC(=O)c2cc(NC(=O)c3cc(NC(=O)c4nccn4C)cn3C)cn2C)cn1C)CC(=O)Nc1cn(C)c(C(=O)Nc2cc(C(=O)Nc3cc(C(=O)Nc4cc(C(=O)NCCCN(C)CCCNC(=O)c5cccc(C(=O)O)c5)n(C)c4)n(C)c3)n(C)c2)n1 [Polyamide 4, ImPyPyPy-3-(R)^AcHNγ-ImPyPyPy∼NHMe∼IPA]
Kidney lesions by histopathology (in words) (male C57BL/6J mice [1]; single sc dose 1 mg/kg): Milder tubular regeneration and karyomegaly | Liver lesions by histopathology (in words) (male C57BL/6J mice [1]; single sc dose 1 mg/kg): Mild hepatocellular necrosis and apoptosis | Spleen lesions by histopathology (in words) (male C57BL/6J mice [1]; single sc dose 3 mg/kg): Mild lymphoid apoptosis in the white pulp of the spleen | Kidney lesions by histopathology (in words) (male C57BL/6J mice [1]; [12]): Moderate atypical tubular regeneration (karyomegaly, tubular attenuation, mitotic figures) and/or tubular epithelial necrosis and apoptosis | Liver lesions by histopathology (in words) (male C57BL/6J mice [1]; [12]): multifocal bridging hepatocellular necrosis and apoptosis | Kidney lesions by histopathology (in words) (male C57BL/6J mice [1]; single sc dose 10 mg/kg): Moderate atypical tubular regeneration (karyomegaly, tubular attenuation, mitotic figures) and/or tubular epithelial necrosis and apoptosis | Liver lesions by histopathology (in words) (male C57BL/6J mice [1]; single sc dose 10 mg/kg): multifocal bridging hepatocellular necrosis and apoptosis | Spleen lesions by histopathology (in words) (male C57BL/6J mice [1]; single sc dose 10 mg/kg): Mild lymphoid apoptosis in the white pulp of the spleen | Elevation of serum markers of liver and kidney damage (in words) (male C57BL/6J mice [3]): marked and severe elevations of AST, ALT, and total bilirubin at both 3 and 10 mg/kg; also recorded: significantly elevated creatinine and BUN at 10 mg/kg and elevated BUN at 3 mg/kg | Behavior and appearance (male C57BL/6J mice [7]; single sc injection, 3 mg/kg): hunched posture, loss of mobility, and acute morbidity | Behavior and appearance (male C57BL/6J mice [7]; single sc injection, 10 mg/kg): hunched posture, loss of mobility, and acute morbidity | Dose tolerated (only tolerated at) (male C57BL/6J mice [7]; single sc injection, 1, 3, 10 mg/kg tested): 1 mg/kg | Percent intact after 1 h incubation [8]: less than 5% | Percent intact after 1 h incubation [9]: less than 5% | Kidney lesions by histopathology (in words) (male C57BL/6J mice [6]; 1 mg/kg sc, two injections): hyaline droplet accumulation | Liver lesions by histopathology (in words) (male C57BL/6J mice [6]; 1 mg/kg sc, two injections): marked hepatocellular necrosis and apoptosis

Weight loss (male C57BL/6J mice [7]; single sc injection at 1, 3, and 10 mg/kg, observed 9 days): significant weight loss only at 10 mg/kg
Structure (SMILES): CN(CCCNC(=O)c1cccc(C(=O)O)c1)CCCNC(=O)c1cc(NC(=O)c2cc(NC(=O)c3cc(NC(=O)c4nc(NC(=O)[C@H](N)CCNC(=O)c5cc(NC(=O)c6cc(NC(=O)c7cc(NC(=O)c8nccn8C)cn7C)cn6C)cn5C)cn4C)cn3C)cn2C)cn1C [Polyamide 1, ImPyPyPy-2-(R)^H2Nγ-ImPyPyPy∼NHMe∼IPA]
Liver lesions by histopathology (in words) (male C57BL/6J mice [1]; single sc dose 3 mg/kg): Mild hepatocellular necrosis and apoptosis | Kidney lesions by histopathology (in words) (male C57BL/6J mice [1]; single sc dose 10 mg/kg): Milder tubular regeneration and karyomegaly | Liver lesions by histopathology (in words) (male C57BL/6J mice [1]; single sc dose 10 mg/kg): Mild hepatocellular necrosis and apoptosis | Elevation of serum markers of liver and kidney damage (in words) (male C57BL/6J mice [3]): significant elevation of AST, ALT, and total bilirubin at 10 mg/kg; also recorded: moderate elevation of ALT at 3 mg/kg; also recorded: Elevation of creatinine and blood urea nitrogen (BUN) was not observed for any dose level | Alteration of liver and kidney serum markers (in words) (male C57BL/6J mice [4]): elevated AST and ALT | Effect on cellular p53 protein (p53 [10]): increase cellular p53 protein | Cellular level of p53 protein (p53 [5]): increases | Growth of LNCaP xenografts (LNCaP xenografts): suppress the growth of LNCaP xenografts | Kidney lesions by histopathology (in words) (male C57BL/6J mice [6]; [11]): mild variable tubular attenuation, karyomegaly, and epithelial necrosis and apoptosis | Liver lesions by histopathology (in words) (male C57BL/6J mice [6]; [11]): mild multifocal hepatocellular necrosis and apoptosis
